Test results from ChEMBL document CHEMBL1123555, “1,2-Bis(sulfonyl)hydrazines. 3. Effects of structural modification on antineoplastic activity” (1987).

Experiments:
Mus musculus [1] = species on record: Mus musculus; assay: Antitumor activity against B16 melanoma cells in mice. Activity is expressed as optimal effective dose.; assay type: functional
How it was run: (§1)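 Transplanted tumor in mice, given i.p. once daily for 6 consecutive days starting 24 h after implantation. Doses span 10-150 mg/kg per day as fine suspensions homogenized in a few drops of 20% aqueous Tween 80 and made up with isotonic saline. Groups of five; vehicle-injected tumor-bearing controls. %T/C = mean survival time treated/control × 100. Value is the daily dose giving maximum %T/C.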

L1210 = assay: Antitumor activity against L1210 leukemia cells in mice, activity is expressed as optimal effective dose.; assay type: functional, Mus musculus; how it was run: as §1
Mus musculus [2] = species on record: Mus musculus; assay: Antitumor activity against L1210 leukemia cells in mice (activity expressed as average survival time of treated/control animals x 100); assay type: functional
How it was run: (§2)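 Compound given ip as a fine suspension (homogenized in drops of 20% aqueous Tween 80, made to volume with isotonic saline) at 10-150 mg/kg per day, once daily for 6 consecutive days starting 24 h after implantation. Vehicle-injected tumor-bearing controls were included. Read-out was survival time; body-weight change over therapy was the toxicity indicator.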

[3] = Antitumor activity against mouse B16 melanoma cells, calculated as average change in body weight from onset to termination of therapy; assay type: functional
How it was run: (§3)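 Tumor-bearing mice in groups of five, dosed i.p. daily for 6 days from 24 h post-implantation with suspensions in Tween 80/isotonic saline at 10-150 mg/kg per day; vehicle controls run alongside. Mice weighed during the experiment. Average percent body-weight change from onset to termination of therapy was taken as the toxicity index, reported at the optimal-survival dose.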

Mus musculus [4] = species on record: Mus musculus; assay: Antitumor activity against L1210 leukemia cells in mice calculated as average change in body weight from onset to termination of therapy; assay type: functional; how it was run: as §3
[5] = Antitumor activity against B16 melanoma cells in mice, activity is expressed as average survival time of treated/control animals x 100.; assay type: functional, Mus musculus; how it was run: as §2
Mus musculus [6] = species on record: Mus musculus; assay: Antitumor activity against B16 melanoma cells in mice, activity is expressed as optimal effective dose; assay type: functional; how it was run: as §1

SMILES | Dose (Mus musculus [1]) [mg/kg] | Dose (L1210) [mg/kg] | T/C (Mus musculus [2]) [%] | Weight change [3] [%] | Weight change (Mus musculus [4]) [%] | T/C [5] [%] | Dose (Mus musculus [6]) [mg/kg]
CCS(=O)(=O)NN(C)S(=O)(=O)c1ccc(C)cc1 | 50 | 30 | 162 | -1.1 | -2.6 | – | –
COc1ccc(S(=O)(=O)NN(C)S(=O)(=O)c2ccc(C)cc2)cc1 | 100 | 100 | – | 9.1 | 7.8 | 200 | –
Cc1ccc(S(=O)(=O)NN(C)S(=O)(=O)c2ccc(Cl)cc2)cc1 | 50 | 100 | – | -0.4 | 5.5 | – | –
Cc1ccc(S(=O)(=O)N(C)NS(=O)(=O)c2ccccc2)cc1 | 150 | 50 | – | 8.5 | 2 | – | –
CN(NS(=O)(=O)c1ccc(Cl)cc1)S(=O)(=O)c1ccc(Cl)cc1 | 50 | 150 | – | 4.8 | 1.3 | 163 | –
COc1ccc(S(=O)(=O)N(C)NS(=O)(=O)c2ccc(C)cc2)cc1 | 100 | 150 | – | -14 | 9.8 | – | –
Cc1ccc(S(=O)(=O)N(C)NS(C)(=O)=O)cc1 | 10 | 30 | – | -1.9 | -7.9 | – | –
Cc1ccc(S(=O)(=O)N(C)NS(=O)(=O)c2ccc(Cl)cc2)cc1 | 50 | 50 | – | 2.9 | 3.7 | – | –
COc1ccc(S(=O)(=O)NN(C)S(=O)(=O)c2ccccc2)cc1 | 50 | 50 | – | -5.9 | 4.5 | – | –
Cc1ccc(S(=O)(=O)NN(C)S(=O)(=O)c2ccccc2)cc1 | 50 | 50 | – | 0.8 | 10.7 | – | –
CN(NS(=O)(=O)c1ccc(Br)cc1)S(=O)(=O)Cc1ccccc1 | – | – | – | 4.7 | – | – | 50
COc1ccc(S(=O)(=O)NN(C)S(=O)(=O)c2ccc(OC)cc2)cc1 | 100 | 50 | – | -2.4 | – | 191 | –
Cc1ccc(S(=O)(=O)NN(C)S(=O)(=O)c2ccc(I)cc2)cc1 | 50 | – | – | 1.4 | – | – | –
CN(NS(=O)(=O)c1ccccc1)S(=O)(=O)Cc1ccccc1 | 50 | 50 | – | -1.5 | -3.1 | – | –
COc1ccc(S(=O)(=O)N(C)NS(=O)(=O)c2ccccc2)cc1 | 100 | 100 | 142 | 4.7 | -3.9 | – | –
CN(NS(=O)(=O)Cc1ccccc1)S(=O)(=O)Cc1ccccc1 | 150 | – | – | -17.1 | – | – | –
COc1ccc(S(=O)(=O)N(C)NS(=O)(=O)Cc2ccccc2)cc1 | 50 | 50 | 153 | 2.1 | 1.5 | 160 | –
CN(NS(=O)(=O)c1ccc(Br)cc1)S(=O)(=O)c1ccccc1 | 50 | – | – | -1.6 | – | – | –
CN(NS(=O)(=O)c1ccccc1)S(=O)(=O)c1ccc(Cl)cc1 | 50 | 50 | 115 | 2.3 | 6.8 | – | –
Cc1ccc(S(=O)(=O)NN(C)S(=O)(=O)c2ccc(C)cc2)cc1 | 150 | 50 | – | -2.7 | 3.7 | – | –
CN(NS(=O)(=O)Cc1ccccc1)S(=O)(=O)c1ccccc1 | 100 | – | – | 2.2 | – | 186 | –
CC(=O)Nc1ccc(S(=O)(=O)N(C)NS(=O)(=O)c2ccc(Br)cc2)cc1 | – | – | – | -5.7 | – | – | 150
Cc1ccc(S(=O)(=O)NN(C)S(C)(=O)=O)cc1 | 60 | 40 | 186 | -8.6 | -12.3 | 256 | –
CN(NS(=O)(=O)c1ccc(Cl)cc1)S(=O)(=O)Cc1ccccc1 | 50 | 50 | – | 1.4 | 10.2 | – | –
CN(NS(=O)(=O)/C=C/c1ccccc1)S(=O)(=O)c1ccc(Cl)cc1 | 50 | – | – | 1.1 | – | – | –
CCS(=O)(=O)NN(C)S(=O)(=O)c1ccc(Cl)cc1 | 10 | – | – | -0.1 | – | – | –

SMILES | Dose (Mus musculus [1]) [mg/kg] | Dose (L1210) [mg/kg] | T/C (Mus musculus [2]) [%] | Weight change [3] [%] | Weight change (Mus musculus [4]) [%] | T/C [5] [%] | Dose (Mus musculus [6]) [mg/kg]
CCS(=O)(=O)NN(C)S(=O)(=O)c1ccc(Br)cc1 | – | – | – | 4.5 | – | 190 | 30
CN(NS(=O)(=O)/C=C/c1ccccc1)S(=O)(=O)c1ccc(Br)cc1 | – | – | – | 0.7 | – | – | 100
CN(NS(=O)(=O)/C=C/c1ccccc1)S(=O)(=O)/C=C/c1ccccc1 | – | – | – | 2 | – | – | 50
Cc1ccc(S(=O)(=O)N(C)NS(=O)(=O)c2ccc([N+](=O)[O-])cc2)cc1 | 100 | – | – | 1.4 | – | – | –
COc1ccc(S(=O)(=O)N(C)NS(C)(=O)=O)cc1 | 20 | 20 | – | -7.5 | -6.4 | – | –
CN(NS(=O)(=O)c1ccc(Cl)cc1)S(=O)(=O)c1ccccc1 | 100 | 50 | – | -2.9 | 14.6 | – | –
CN(NS(=O)(=O)c1ccccc1)S(=O)(=O)c1ccc2ccccc2c1 | 50 | 100 | – | 5.1 | 1.8 | – | –
CN(NS(=O)(=O)c1ccc2ccccc2c1)S(=O)(=O)Cc1ccccc1 | 50 | 50 | – | – | 10.3 | 179 | –
CN(NS(=O)(=O)c1ccc2ccccc2c1)S(=O)(=O)c1ccccc1 | 50 | – | – | 2.5 | – | – | –
CCS(=O)(=O)NN(C)S(=O)(=O)c1ccc(OC)cc1 | – | 50 | 149 | – | -8.7 | – | –
CN(NS(=O)(=O)c1ccc2ccccc2c1)S(=O)(=O)c1ccc(Cl)cc1 | 50 | 100 | – | -4 | 9 | – | –
Cc1ccc(S(=O)(=O)NN(C)S(=O)(=O)c2ccc3ccccc3c2)cc1 | – | 75 | 120 | – | 8.6 | – | –
Cc1ccc(S(=O)(=O)NN(C)S(=O)(=O)Cc2ccccc2)cc1 | 50 | 100 | 126 | 1 | 0.3 | – | –
COc1ccc(S(=O)(=O)NN(C)S(=O)(=O)Cc2ccccc2)cc1 | 150 | – | – | 0.2 | – | – | –
CN(NS(=O)(=O)c1ccc(Cl)cc1)S(C)(=O)=O | 60 | 60 | 214 | -8.7 | -9.4 | 219 | –
Cc1ccc(S(=O)(=O)N(C)NS(=O)(=O)c2ccc3ccccc3c2)cc1 | – | 75 | – | – | 9.3 | – | –
CN(NS(C)(=O)=O)S(=O)(=O)c1ccc(Br)cc1 | – | – | – | 4.2 | – | 225 | 20
CN(NS(=O)(=O)c1ccccc1)S(=O)(=O)c1ccccc1 | 100 | 50 | – | -2.3 | -4.8 | 175 | –
COc1ccc(S(=O)(=O)NN(C)S(=O)(=O)c2ccc(Cl)cc2)cc1 | 50 | 150 | 130 | 1 | -4.3 | 189 | –
CN(NS(=O)(=O)c1ccc(Cl)cc1)S(=O)(=O)c1ccc(Br)cc1 | – | – | – | 2 | – | – | 200
CCS(=O)(=O)NN(C)S(=O)(=O)c1ccc(I)cc1 | 30 | – | – | 5.2 | – | 177 | –
CN(NS(C)(=O)=O)S(=O)(=O)c1ccc2ccccc2c1 | 20 | – | – | 1.4 | – | 193 | –
CN(NS(C)(=O)=O)S(=O)(=O)Cc1ccccc1 | 30 | 20 | 165 | 1.9 | 6.7 | – | –
CN(NS(C)(=O)=O)S(=O)(=O)c1ccc(Cl)cc1 | 20 | 20 | – | -1.4 | 5.3 | – | –
COc1ccc(S(=O)(=O)N(C)NS(=O)(=O)c2ccc3ccccc3c2)cc1 | 100 | – | – | -0.1 | – | – | –
CN(NS(C)(=O)=O)S(=O)(=O)c1ccc(I)cc1 | 40 | – | – | 4 | – | – | –
